Tests used:
MONO-MAC-6 [1] = assay: Downregulation of TNFalpha mRNA expression level in human MONO-MAC-6 cells at 5 uM incubated for 30 mins measured after 6 hrs by qRT-PCR method relative to control; assay type: functional
[2] = target: T1, Acid ceramidase (Homo sapiens) (UniProt Q13510); assay: Inhibition of TNFalpha-stimulated acid ceramidase in human PBMC assessed as ratio of C24:1-ceramide/lipid phosphate level at 10 uM preincubated for 30 mins followed by TNFalpha stimulation measured after 4 hrs by HPLC method (reference value: 3.05); assay type: cell-based
T1 sequence (whole entry): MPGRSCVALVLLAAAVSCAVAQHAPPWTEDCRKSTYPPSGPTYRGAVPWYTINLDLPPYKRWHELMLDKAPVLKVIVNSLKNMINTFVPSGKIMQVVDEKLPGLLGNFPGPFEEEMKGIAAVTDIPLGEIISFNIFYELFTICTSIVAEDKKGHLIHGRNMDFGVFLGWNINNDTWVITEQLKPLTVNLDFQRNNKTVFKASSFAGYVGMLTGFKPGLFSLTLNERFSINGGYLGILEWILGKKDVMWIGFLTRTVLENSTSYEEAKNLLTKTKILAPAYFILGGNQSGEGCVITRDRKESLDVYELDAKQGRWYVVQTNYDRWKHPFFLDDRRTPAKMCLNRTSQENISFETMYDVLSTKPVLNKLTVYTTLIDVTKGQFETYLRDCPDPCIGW
Outline: (§1)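 Human macrophages from primary culture were preincubated 30 min with 10 µM compound. They were then stimulated 4 h with mmLDL (54 µg/mL), TNFalpha (3 ng/mL) or exogenous C6-ceramide (10 µM), or left unstimulated. Individual ceramide species (C16 and C24:1) were quantified in the cell lipid extracts.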

MONO-MAC-6 [3] = assay: Downregulation of CCL20 mRNA expression level in human MONO-MAC-6 cells at 5 uM incubated for 30 mins measured after 1 hr by oligonucleotide array hybridization assay relative to control; assay type: functional
Outline: (§2)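 Total RNA was isolated, transcribed and labeled with DY-647 dye, then co-hybridized with DY-548-labeled cDNA from untreated cells on an inflammation oligonucleotide chip (780 gene probes). Differential expression >1.5 was taken as significant.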

MONO-MAC-6 [4] = assay: Downregulation of ICAM1 mRNA expression level in LPS-stimulated human MONO-MAC-6 cells at 5 uM preincubated for 30 mins followed by LPS stimulation measured after 2 hrs by oligonucleotide array hybridization assay (reference value: 1.94); assay type: functional; outline: as §2
MONO-MAC-6 [5] = assay: Downregulation of CXCL3 mRNA expression level in LPS-stimulated human MONO-MAC-6 cells at 5 uM preincubated for 30 mins followed by LPS stimulation measured after 1 hr by oligonucleotide array hybridization assay (reference value: 1.18); assay type: functional; outline: as §2
MONO-MAC-6 [6] = assay: Downregulation of CXCL2 mRNA expression level in human MONO-MAC-6 cells at 5 uM incubated for 30 mins measured after 2 hrs by qRT-PCR method relative to control; assay type: functional
MONO-MAC-6 [7] = assay: Downregulation of IL23A mRNA expression level in human MONO-MAC-6 cells at 5 uM incubated for 30 mins measured after 6 hrs by qRT-PCR method relative to control; assay type: functional
[8] = target: T1, Acid ceramidase (Homo sapiens); assay: Inhibition of mmLDL-stimulated acid ceramidase in human PBMC assessed as ratio of C16-ceramide/lipid phosphate level at 10 uM preincubated for 30 mins followed by mmLDL stimulation measured after 4 hrs by HPLC method (reference value: 0.49); assay type: cell-based; outline: as §1
MONO-MAC-6 [9] = assay: Downregulation of CXCL2 mRNA expression level in LPS-stimulated human MONO-MAC-6 cells at 5 uM preincubated for 30 mins followed by LPS stimulation measured after 6 hrs by oligonucleotide array hybridization assay (reference value: 9.41); assay type: functional; outline: as §2
MONO-MAC-6 [10] = assay: Downregulation of ICAM1 mRNA expression level in human MONO-MAC-6 cells at 5 uM incubated for 30 mins measured after 2 hrs by oligonucleotide array hybridization assay relative to control; assay type: functional; outline: as §2
MONO-MAC-6 [11] = assay: Downregulation of IL-6 mRNA expression level in human MONO-MAC-6 cells at 5 uM incubated for 30 mins measured after 4 hrs by qRT-PCR method relative to control; assay type: functional
PBMC = assay: Inhibition of mmLDL-stimulated apoptosis in human PBMC assessed as apoptotic cells at 2 uM preincubated for 30 mins followed by mmLDL stimulation measured after 4 hrs by YO-PRO-1/Hoechst 33342 staining based assay (reference value: 100%); assay type: functional; design: scale not given: the % may be the effect or the level left
Outline: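 PBMC pre-incubated 30 min with 2 μM compound, then stimulated with mmLDL (27 μg/mL; line 5) or TNFalpha (3 ng/mL; line 1) for 4 h. Apoptotic cells stained with YO-PRO-1 and all cells with Hoechst 33342. Each plate had control, stimulus, compound alone and compound plus stimulus; n = 3. Values are on a 0% (untreated control, corrected for spontaneous apoptosis) to 100% (stimulus alone) scale; means ± SE.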

MONO-MAC-6 [12] = assay: Upregulation of PTGS2 mRNA expression level in LPS-stimulated human MONO-MAC-6 cells at 5 uM preincubated for 30 mins followed by LPS stimulation measured after 4 hrs by oligonucleotide array hybridization assay (reference value: 5.29); assay type: functional
MONO-MAC-6 [13] = assay: Upregulation of IL23A mRNA expression level in LPS-stimulated human MONO-MAC-6 cells at 5 uM preincubated for 30 mins followed by LPS stimulation measured after 1 hr by qRT-PCR method (reference value: 1.10); assay type: functional
MONO-MAC-6 [14] = assay: Downregulation of IL-6 mRNA expression level in human MONO-MAC-6 cells at 5 uM incubated for 30 mins measured after 6 hrs by qRT-PCR method relative to control; assay type: functional
MONO-MAC-6 [15] = assay: Downregulation of CCL20 mRNA expression level in LPS-stimulated human MONO-MAC-6 cells at 5 uM preincubated for 30 mins followed by LPS stimulation measured after 6 hrs by oligonucleotide array hybridization assay (reference value: 5.78); assay type: functional; outline: as §2
[16] = target: T1, Acid ceramidase (Homo sapiens); assay: Inhibition of exogenous C6-ceramid-stimulated acid ceramidase in human PBMC assessed as ratio of C24:1-ceramide/lipid phosphate level at 10 uM preincubated for 30 mins followed by C6-ceramid stimulation measured after 4 hrs by HPLC method (reference value: 2.65); assay type: cell-based; outline: as §1

Question: What does the source list for `COc1ccc(CCN(C)CCCn2c3ccccc3c3ccccc32)cc1`?
Answer: fold change (FC) (MONO-MAC-6 [1]): 2.08; Ratio [2]: 1.28; fold change (FC) (MONO-MAC-6 [3]): 1.09; fold change (FC) (MONO-MAC-6 [4]): 1.14; fold change (FC) (MONO-MAC-6 [5]): 1.24; fold change (FC) (MONO-MAC-6 [6]): 1.27; fold change (FC) (MONO-MAC-6 [7]): 1.72; Ratio [8]: 0.24; fold change (FC) (MONO-MAC-6 [9]): 1.01; fold change (FC) (MONO-MAC-6 [10]): 1.28; fold change (FC) (MONO-MAC-6 [11]): 2.25; Activity (PBMC): 33 - 49%; fold change (FC) (MONO-MAC-6 [12]): 4.07; fold change (FC) (MONO-MAC-6 [13]): 1.03; fold change (FC) (MONO-MAC-6 [14]): 46.64; fold change (FC) (MONO-MAC-6 [15]): 1.07; Ratio [16]: 2.65

Reference: ChEMBL document CHEMBL4152184, “NB 06: From a simple lysosomotropic aSMase inhibitor to tools for elucidating the role of lysosomes in signaling apoptosis and LPS-induced inflammation” (Eur J Med Chem, 2018)
